From ChEMBL document CHEMBL3351658, “Exploring human parainfluenza virus type-1 hemagglutinin-neuraminidase as a target for inhibitor discovery” (J Med Chem, 2014)

Tests used:
LLC-MK2 [1] = experiment: (§1) Cytotoxicity against rhesus monkey LLC-MK2 cells assessed as cell viability at 250 uM after 48 hrs by alamar blue assay; type: cell-based, Macaca mulatta; conditions: llc-mk2, 48 h, 250 µM
Procedure, shortened: (§2)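 LLC-MK2 cells were kept in EMEM with 1% glutamine (200 mM) and 2% FBS at 37 °C under 5% CO2. They were exposed in triplicate to 250 µM of each compound for 48 h. Viability was read by MTT or AlamarBlue assay.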

LLC-MK2 [2] = experiment: (§3) Cytotoxicity against rhesus monkey LLC-MK2 cells assessed as cell viability at 250 uM after 48 hrs by MTT assay; type: cell-based, Macaca mulatta; conditions: llc-mk2, 48 h, 250 µM; procedure, shortened: as §2
[3] = Inhibition of hemagglutinin activity of human parainfluenza virus 1 C35 hemagglutinin-neuraminidase incubated for 20 mins in presence of chicken red blood cells; parameters: species or system Human respirovirus 1
Procedure, shortened: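 HI used hPIV-1 strain C-35 grown in LLC-MK2 cells, with clarified supernatant ultrafiltered ≥10-fold. Compounds were diluted in PBS, mixed with virus (1 HAU final) and held 20 min at room temperature. Ice-cold 0.5% chicken RBC were added on ice, then 1 h 30 min at 4 °C. Run in duplicate, maximum 250 µM. IC50 is the concentration matching agglutination of a 0.5 HAU virus-only well.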

[4] = as §1; type: cell-based, Macaca mulatta; conditions: LLC-MK2 cells, read-out: Activity; procedure, shortened: as §2
[5] = as §3; type: cell-based, Macaca mulatta; conditions: LLC-MK2 cells, read-out: Activity; procedure, shortened: as §2

For `CC(=O)N[C@H]1[C@H]([C@H](O)[C@H](O)CO)OC(C(=O)[O-])=C[C@@H]1NC(=N)N.[Na+]`, the Activity (LLC-MK2 [1]) was “Non-toxic”, the Activity (LLC-MK2 [2]) was “Non-toxic” and the IC50 [3] was greater than 250000 nM.

With `CC(C)C(=O)N[C@H]1[C@H]([C@H](O)[C@H](O)CO)OC(C(=O)[O-])=C[C@@H]1NC(=N)N.[Na+]` the Activity (LLC-MK2 [1]) was “Non-toxic”, the Activity (LLC-MK2 [2]) was “Non-toxic” and the IC50 [3] was greater than 250000 nM.

With `CC(CO)C(=O)N[C@H]1[C@H]([C@H](O)[C@H](O)CO)OC(C(=O)[O-])=C[C@@H]1N=[N+]=[N-].[Na+]` (some centres not stated) the Activity (LLC-MK2 [1]) was “Non-toxic”, the Activity (LLC-MK2 [2]) was “Non-toxic” and the IC50 [3] was 3000 nM.

In the case of `[N-]=[N+]=N[C@H]1C=C(C(=O)[O-])O[C@@H]([C@H](O)[C@H](O)CO)[C@@H]1NC(=O)C1CC1.[Na+]`, the Activity (LLC-MK2 [1]) is reported as “Non-toxic”, the Activity (LLC-MK2 [2]) is reported as “Non-toxic” and the IC50 [3] is reported as 320 nM.

In the case of `CC(O)C(=O)N[C@H]1[C@H]([C@H](O)[C@H](O)CO)OC(C(=O)[O-])=C[C@@H]1N=[N+]=[N-].[Na+]` (some centres not stated), the Activity (LLC-MK2 [1]) is reported as “Non-toxic”, the Activity (LLC-MK2 [2]) is reported as “Non-toxic” and the IC50 [3] is reported as 40000 nM.

In the case of `CC(=O)N[C@H]1[C@H]([C@H](O)[C@H](O)CO)OC(C(=O)[O-])=C[C@@H]1O.[Na+]`, the Activity (LLC-MK2 [1]) is reported as “Non-toxic”, the Activity (LLC-MK2 [2]) is reported as “Non-toxic” and the IC50 [3] is reported as 15900 nM.

For `C/C=C(\C)C(=O)N[C@H]1[C@H]([C@H](O)[C@H](O)CO)OC(C(=O)[O-])=C[C@@H]1N=[N+]=[N-].[Na+]`, the Activity (LLC-MK2 [1]) was “Non-toxic”, the Activity (LLC-MK2 [2]) was “Non-toxic” and the IC50 [3] was 3000 nM.

For `CC(C)C(=O)N[C@H]1[C@H]([C@H](O)[C@H](O)CO)OC(C(=O)[O-])=C[C@@H]1N.[Na+]`, the Activity (LLC-MK2 [1]) was “Non-toxic”, the Activity (LLC-MK2 [2]) was “Non-toxic” and the IC50 [3] was 7290 nM.

In the case of `CC(=O)N[C@H]1[C@H]([C@H](O)[C@H](O)CO)OC(C(=O)[O-])=C[C@@H]1N.[Na+]`, the Activity (LLC-MK2 [1]) is reported as “Non-toxic”, the Activity (LLC-MK2 [2]) is reported as “Non-toxic” and the IC50 [3] is reported as greater than 250000 nM.

In the case of `[N-]=[N+]=N[C@H]1C=C(C(=O)[O-])O[C@@H]([C@H](O)[C@H](O)CO)[C@@H]1NC(=O)C1CCC1.[Na+]`, the Activity (LLC-MK2 [1]) is reported as “Non-toxic”, the Activity (LLC-MK2 [2]) is reported as “Non-toxic” and the IC50 [3] is reported as 930 nM.

With `CCC(C)C(=O)N[C@H]1[C@H]([C@H](O)[C@H](O)CO)OC(C(=O)[O-])=C[C@@H]1N=[N+]=[N-].[Na+]` (some centres not stated) the Activity (LLC-MK2 [1]) was “Non-toxic”, the Activity (LLC-MK2 [2]) was “Non-toxic” and the IC50 [3] was 320 nM.

In the case of `CC(C)C(=O)N[C@H]1[C@H]([C@H](O)[C@H](O)CO)OC(C(=O)O)=C[C@@H]1O`, the viability at 48 h, 250 µM [4] is reported as 93%, the viability at 48 h, 250 µM [5] is reported as 93% and the IC50 [3] is reported as 490 nM.

For `CC(=O)N[C@H]1[C@H]([C@H](O)[C@H](O)CO)OC(C(=O)[O-])=C[C@@H]1N=[N+]=[N-].[Na+]`, the Activity (LLC-MK2 [1]) was “Non-toxic”, the Activity (LLC-MK2 [2]) was “Non-toxic” and the IC50 [3] was 3500 nM.

With `CC(C)C(=O)N[C@H]1[C@H]([C@H](O)[C@H](O)CO)OC(C(=O)[O-])=C[C@@H]1N=[N+]=[N-].[Na+]` the Activity (LLC-MK2 [1]) was “Non-toxic”, the Activity (LLC-MK2 [2]) was “Non-toxic” and the IC50 [3] was 80 nM.
